STAT3 act: increases IL-6 driven STAT3 reporter signal; U3A cells, IL-6 STAT3-luciferase reporter, luminescence; 100% = signal with IL-6 EC80 alone; activation (% of control), % at 5.6 µM; actives 0.91% (n = 190,000); AID 871;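 active = activation above the screen-wide mean of compound activation plus 3 SD, cut at about 130% in these data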
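Test system: Human STAT1-deficient U3A cells with stable STAT3-luciferase reporter | Also added: Interleukin-6, 33 ng/mL | Timing: Compound pre-incubation 1 h before IL-6, then 6 h stimulation at 37 °C | Technique: Luciferase reporter luminescence | Read-out: Percent of IL-6-only median luminescence | Benchmarks: IL-6-only wells as 100% reference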
NF-kB expr up: raises NF-kB expression in human neuronal cells. NF-kB reporter expression; hits give high values. AID 1239. actives 1.6% (n = 190,000). fold change at 12.5 µM; in the data active = fold change above about 3.3
APP 5'UTR act: activates APP 5'UTR luciferase reporter; SH-SY5Y APP 5'UTR luciferase reporter, luminescence; zero percent = DMSO vehicle wells; activation, % at 2 µM; actives 1% (n = 190,000);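 active = activation above a set limit, based on mean plus 3 SD of controls, cut at about 140% in these data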
STAT3 inh: STAT3 signaling inhibition | U3A cells, IL-6 STAT3-luciferase reporter, luminescence; host cell line lacks STAT1 | inhibition, % at 5.5 µM | actives 0.89% (n = 190,000);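 active = inhibition above the mean inhibition across all screened compounds plus 3 SD, cut at about 44% in these data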
STAT1 blocker: STAT1 signaling inhibition; AID 920; NIH 3T3 STAT1-luciferase reporter, IFN-gamma, luminescence; actives 0.35% (n = 200,000); inhibition, % at 5.5 µM;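 active = inhibition above a set limit, the mean inhibition across all tested compounds plus 3 SD, cut at about 34% in these data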
STAT1 act: activators of IFN-gamma induced STAT1 signaling; NIH 3T3 STAT1-luciferase reporter, luminescence; 100% = IFN-gamma alone, no compound; activation (% of control), % at 5.5 µM; actives 2.6% (n = 200,000); AID 932;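 active = activation above the screen-wide mean activation plus 3 SD, cut at about 130% in these data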
Of the large screens only hits and unclear results are named; the others gave an inactive call; ! = not active in a repeat. In the library only some 5.1% were active in any assay of this set; here they are far more common.

COC(=O)Cc1c(O)ccn(Cc2ccc(OC)c(OC)c2)c1=O	none
Cc1ccc(C(=O)Nc2ccc3cn[nH]c3c2)cc1S(=O)(=O)N1CCOCC1	STAT3 act 142, STAT1 act 130 (no result: NF-kB expr up)
COc1ccccc1NC(=O)c1ccc(-c2ccccc2[N+](=O)[O-])o1	STAT1 act 150
COc1cccc(C(=O)Nc2sc3c(c2C#N)CCN(C(C)=O)C3)c1	none
CC(NC(=O)/C(=C/c1ccc2c(c1)OCO2)NC(=O)c1cccc([N+](=O)[O-])c1)C(=O)O (configuration not stated)	none
Cc1cc(-c2nnc(CCC(=O)NC(Cc3ccccc3)c3ccccc3)o2)no1 (configuration not stated)	none
COc1ccc(-c2nsc3c(N4CCCCC4C)ncnc23)cc1 (configuration not stated)	STAT3 inh 99, STAT1 blocker 81
O=C(CC1NCCc2ccccc21)Nc1ccc(Cl)cc1 (configuration not stated)	STAT3 act 133
O=C(Nc1cnc2ccccc2c1)c1ccncc1	NF-kB expr up 3.5, STAT1 act 130
O=C1c2ccccc2NC(c2ccccc2Cl)N1N=C1CCCCCC1 (configuration not stated)	STAT1 act 138.6
COc1ccc(COC(=O)NNC(=O)c2ccc(OC)cc2)cc1	none
Nn1c(SCC(=O)N2CCCc3ccccc32)nncc1=O	none
Cc1ccc(Nc2nc(N)nc(CSc3ncccn3)n2)cc1	NF-kB expr up 5.39, STAT1 act 130.5
COCCn1c(SCC(=O)NCCc2ccc(OC)c(OC)c2)nc2c([nH]c3ccccc32)c1=O	STAT3 act 135
COC(=O)c1sccc1NC(=O)c1ccccc1	none
COC(=O)Cc1cc(OC)c(OC)cc1S(=O)(=O)N(C)C	none
COC(=O)C(NC(=O)c1c(C)nn(C)c1Cl)c1ccccc1 (configuration not stated)	none
Cc1ccc(-c2cc3ccccc3nc2N2CCCC2)cc1	none
Cc1ccc(N=Nc2c(O)n(CN3CCOCC3)c3ccccc23)cc1	STAT3 act 137, APP 5'UTR act 167, STAT1 act 163
CCNC(=S)NNC(=O)c1cccn(Cc2ccc(Cl)cc2Cl)c1=O	none
O=C(COC(=O)c1cncc(Br)c1)Nc1ccc2c(c1)OCO2	none
COc1cccc(/C=N/Nc2ccc(C(=O)O)cc2)c1O	STAT3 inh 100.1, STAT1 blocker 90.8
COc1ccc(/C=C2\SC(=O)N(CCNC(=O)Cn3cnnn3)C2=O)cc1	NF-kB expr up 3.7, STAT1 act 138
CCOc1ccc(C(=O)Nc2ccc(C(F)(F)F)n(C)c2=O)cc1	none
COc1ccc(C(=O)N2CCc3ccccc32)cc1	none
COCCNC(=S)Nc1cc(OC)c(OC)cc1C#N	none
CN(C[C@H](CC1CCCCC1)N(C[C@H](Cc1ccccc1)N(CCc1ccccc1)N=O)N=O)N=O	none (no result: STAT3 act, STAT3 inh)
Cc1noc(C)c1C(=O)Nc1ccc(F)cc1F	none (no result: APP 5'UTR act)
CC1=CC(C)=Nc2ccccc2N1	STAT1 act 128.7
CN(C(=O)COC(=O)c1ccc([N+](=O)[O-])cc1N)c1ccccc1	none
CCOC(=O)C1CCN(Cc2ccc(O)c3ncccc23)CC1	NF-kB expr up 10.1
CCC(=O)NC(=S)Nc1ccc(-c2nc3ccc(C)cc3s2)cc1	none
CCS(=O)(=O)Nc1cccc(-c2nc3cccnc3s2)c1C	none
O=C(NC1CCCCCC1)c1cc(-c2ccccn2)nc2ccccc12	none
O=[N+]([O-])c1ccc(-c2nc3ccc([N+](=O)[O-])cc3[nH]2)cc1	STAT1 act 131
COC(=O)c1cn[nH]c1NC(=S)Nc1ccc(Cl)c(Cl)c1	APP 5'UTR act 221.8, STAT1 act 145.2
O=C(CN1CCc2ccccc21)NC(=O)NCc1ccco1	STAT3 act 135
CC(C)C(=O)N1N=C2CCCCC2C1(O)C(F)(F)F (configuration not stated)	none
O=C(Nc1ccc(F)c(F)c1)c1ccc2c(c1)OCO2	STAT1 act 138
NC(=O)NCc1cccs1	none
Fc1ccc(CSc2nnc(-c3cccs3)o2)cc1	none
CCOC(=O)C1=C(C)n2c(s/c(=C/c3cccc([N+](=O)[O-])c3)c2=O)=NC1c1ccc(O)c(OC)c1 (configuration not stated)	NF-kB expr up 6.8
Cc1ccc2oc(-c3ccco3)nc2c1	STAT1 act 138
CCCc1nc2c(=O)n(C)c(=O)nc-2n(C)n1	STAT3 inh 94.3, STAT1 blocker 92.5 (no result: NF-kB expr up)
CC(=O)c1c(C)[nH]c(C(=O)Nc2nc(-c3ccc(Cl)cc3)cs2)c1C	none
N#Cc1c(NC(=O)c2cnccn2)sc2c1CCCC2	STAT1 act 140
Cc1nc(N[C@@H](Cc2c[nH]c3ccccc23)C(=O)O)c2oc3ccccc3c2n1	STAT3 act 150.5
O=C(N/N=C/c1cn(-c2ccccc2)nc1-c1cccnc1)c1cccnc1	none
COC(=O)c1ccc(-c2ccc(/C=N/N3C(=O)C4C5C=CC(C6CC56)C4C3=O)o2)cc1 (configuration not stated)	STAT1 act 138
COc1ccc(/C=N/Nc2nncc3ccccc23)c(OC)c1	STAT1 act 147
c1ccc(-c2ccc(-c3nc(-c4cccnc4)no3)cc2)cc1	NF-kB expr up 5.3, APP 5'UTR act 136, STAT1 act 137
O=C(Nc1cccnc1)Nc1ccc2c(c1)OCO2	none
O=C(Nc1ccccc1)c1ccc2c(c1)OCCO2	NF-kB expr up 5.5, STAT1 act 146
N/C(=N\OC(=O)CCc1ccccc1)c1ccccc1Cl	STAT1 act 141
O=C(O)c1cccc(NC(=O)c2ccc(Cl)c(S(=O)(=O)N3CCCCCC3)c2)c1	STAT3 inh 53, STAT1 blocker 39
CCOC(=O)c1ccccc1NC(=O)Cn1c(=O)n(Cc2ccccc2)c(=O)c2c(C)c(C)sc21	none
Cc1[nH]c2ccccc2c1CN1CCC(Cc2ccccc2)CC1	none
O=C(Nc1cnn(Cc2ccc(F)cc2)c1)c1noc2c1CCCC2	STAT1 act 129
Clc1ccc(-c2nnc(Sc3nc4ccccc4o3)c3ccccc23)cc1	NF-kB expr up 4.18
O=C(CN1CCN(c2ccccc2O)CC1)NC(=O)NCc1ccco1	none
Cc1ccc(N2CC(O)(c3cccs3)[N+]3=C2CCCC3)cc1 (configuration not stated)	none
C[C@]12CCC(=O)C=C1CC[C@@H]1[C@@H]2[C@@H](O)C[C@@]2(C)[C@H]1CC[C@]2(O)C(=O)COC(=O)CCC(=O)O	STAT1 act 129.0!
CC(C)CN(C(=O)CN1CCc2ccccc21)c1c(N)n(CC(C)C)c(=O)[nH]c1=O	STAT3 act 133
CCc1ccc(/C=C2\CN(CC)Cc3c2nc2ccccc2c3C(=O)O)cc1	none
O=C1NC(c2cccc([N+](=O)[O-])c2)Oc2ccccc21 (configuration not stated)	none
CN1c2ccccc2N(C)C1(C)c1cccc2ccccc12	none
O=c1c2c3c(sc2ncn1/N=C/c1ccc([N+](=O)[O-])o1)CCCC3	NF-kB expr up 4
O=c1c2cc(NC(=S)NCc3ccccn3)ccc2nc2n1CCCCC2	none

Source: PubChem (several laboratories)
